From ChEMBL document CHEMBL1641480, “Antioxidant activity of a new C-glycosylflavone from the leaves of Ficus microcarpa” (Bioorg Med Chem Lett, 2011) come the findings set out here.

Format in all cases: functional
A short description of test [1]: Antioxidant activity assessed as peroxyl radical scavenging activity at 1 to 2 uM by ORAC assay. The method in brief: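 ORAC peroxyl-radical assay at 1.0 and 2.0 μM. Fluorescein is the radical target and 20 mM AAPH the generator. Fluorescence recorded every 2 min after AAPH, relative to the initial reading. Net area under the decay curve versus blank, expressed as μM Trolox equivalents against freshly prepared Trolox standard.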

The nature of test [2]: Metal chelating activity of the compound at 1 to 2 uM. An outline of the steps: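 Chelation: compound mixed 1:1 with CuSO4, then calcein added. Fluorescence read at excitation 485 nm and emission 535 nm, compared with calcein-only control. Tested at 1 and 2 μM; mean ± S.D.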
Test [3] is described as follows: Antioxidant activity assessed as copper ion radical scavenging activity at 2 uM. An outline of the steps:
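Cu(II)-reducing test: compound in distilled water mixed 40:160 with 0.5 mM CuCl2 plus 0.75 mM neocuproine in 10 mM phosphate buffer, pH 7.4. Absorbance read at 454 nm for 1 h. Reduced Cu(I) concentration measured at 2 μM compound.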

Activity calls are given as the source filed them. The calls are words filed in the database; no cut-off is given here.

As for `C[C@H](O)/C=C/[C@@]1(O)C(C)(C)C[C@H](O)C[C@@]1(C)O`, the outcome in test [1], in test [2] and in test [3] was inactive.

On to `CC[C@H](CC[C@@H](C)[C@H]1CC[C@H]2[C@@H]3CC=C4C[C@@H](O[C@@H]5O[C@H](CO)[C@@H](O)[C@H](O)[C@H]5O)CC[C@]4(C)[C@H]3CC[C@]12C)C(C)C`, for which the result in test [1], in test [2] and in test [3] was inactive.

Turning to `O=c1cc(-c2ccc(O[C@@H]3O[C@H](CO)[C@@H](O)[C@H](O)[C@H]3O)cc2)oc2cc(O)c([C@@H]3O[C@H](CO)[C@@H](O)[C@H](O)[C@H]3O)c(O)c12`, the outcome in test [2] and in test [3] was inactive.

`Oc1cc(O)c2c(c1)O[C@H](c1ccc(O)c(O)c1)[C@@H](O)C2`: the result in test [1] and in test [3] was Active. For the same compound, in test [2], the outcome was inactive.

As for `COc1cc(/C=C/CO)cc(OC)c1O[C@@H]1O[C@H](CO)[C@@H](O)[C@H](O)[C@H]1O`, the outcome in test [1], in test [2] and in test [3] was inactive.

As to `Oc1cc(O)c2c(c1)O[C@H](c1ccc(O)c(O)c1)[C@H](O)C2`, the result in test [1] and in test [3] was Active. In addition, the outcome in test [2] was inactive.

On to `O=c1cc(-c2ccc(O)c(O)c2)oc2cc(O)c([C@@H]3O[C@H](CO)[C@@H](O)[C@H](O)[C@H]3O)c(O)c12`, for which the result in test [1] and in test [3] was Active. For the same compound, in test [2], the outcome was inactive.

Consider `O=c1cc(-c2ccc(O)cc2)oc2cc(O)c([C@@H]3O[C@H](CO)[C@@H](O)[C@H](O)[C@H]3O)c(O)c12`, for which the result in test [2] and in test [3] was inactive.

Consider `C[C@H](/C=C/[C@]1(O)C(C)(C)C[C@@H](O)C[C@]1(C)O)O[C@H]1O[C@@H](CO)[C@H](O)[C@@H](O)[C@@H]1O`, for which the result in test [1], in test [2] and in test [3] was inactive.

`CC1=CC(=O)CC(C)(C)[C@H]1/C=C/[C@@H](C)O[C@@H]1O[C@H](CO[C@@H]2O[C@@H](CO)[C@H](O)[C@H]2O)[C@@H](O)[C@H](O)[C@H]1O`: the outcome in test [1], in test [2] and in test [3] was inactive.

As to `O=c1cc(-c2ccc(O)cc2)oc2c([C@@H]3O[C@H](CO)[C@@H](O)[C@H](O)[C@H]3O[C@H]3OC[C@@](O)(CO)[C@@H]3O)c(O)cc(O)c12`, the result in test [2] and in test [3] was inactive.

With `C[C@@H]1C[C@H](O)CC(C)(C)[C@@]1(O)CC[C@H](C)O[C@H]1O[C@@H](CO)[C@H](O)[C@@H](O)[C@@H]1O`, the outcome in test [1], in test [2] and in test [3] was inactive.

For the compound `CC[C@H](CC[C@@H](C)[C@H]1CC[C@H]2[C@@H]3CC=C4C[C@@H](O)CC[C@]4(C)[C@H]3CC[C@]12C)C(C)C`, the outcome in test [1], in test [2] and in test [3] was inactive.

Take `CCCCCCCCCCCCCCCCCC(=O)OC[C@H]1O[C@@H](O[C@H]2CC[C@@]3(C)C(=CC[C@H]4[C@@H]5CC[C@H]([C@H](C)CC[C@@H](CC)C(C)C)[C@@]5(C)CC[C@@H]43)C2)[C@H](O)[C@@H](O)[C@@H]1O`: the result in test [1], in test [2] and in test [3] was inactive.
